For orientation: viability means a read-out of living cells in per cent, often relative to untreated cells. Broadly, the inhibition is the drop in the measured response relative to a control, in per cent.

The nature of assay [1]: reducers of endogenous Her2 protein level, primary screen, SKBR3 breast tumor cells, AlphaScreen, ATP viability (AID 461).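 On Her2 level: lower value means less Her2 protein in the cells.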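 On viability: percent of carrier control wells set as 100% viability.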 As to conditions: 18-24 h, measured here: SKBR3 viability, ATP luminescence, at 10 µM.
Assay [2] deals with Receptor tyrosine-protein kinase erbB-2 (Homo sapiens) (UniProt P04626). The assay is described as above. As to conditions: 18-24 h, at 10 µM, stronger effect = lower value.
Chain of Receptor tyrosine-protein kinase erbB-2 (Homo sapiens) (P04626 whole entry, looked up): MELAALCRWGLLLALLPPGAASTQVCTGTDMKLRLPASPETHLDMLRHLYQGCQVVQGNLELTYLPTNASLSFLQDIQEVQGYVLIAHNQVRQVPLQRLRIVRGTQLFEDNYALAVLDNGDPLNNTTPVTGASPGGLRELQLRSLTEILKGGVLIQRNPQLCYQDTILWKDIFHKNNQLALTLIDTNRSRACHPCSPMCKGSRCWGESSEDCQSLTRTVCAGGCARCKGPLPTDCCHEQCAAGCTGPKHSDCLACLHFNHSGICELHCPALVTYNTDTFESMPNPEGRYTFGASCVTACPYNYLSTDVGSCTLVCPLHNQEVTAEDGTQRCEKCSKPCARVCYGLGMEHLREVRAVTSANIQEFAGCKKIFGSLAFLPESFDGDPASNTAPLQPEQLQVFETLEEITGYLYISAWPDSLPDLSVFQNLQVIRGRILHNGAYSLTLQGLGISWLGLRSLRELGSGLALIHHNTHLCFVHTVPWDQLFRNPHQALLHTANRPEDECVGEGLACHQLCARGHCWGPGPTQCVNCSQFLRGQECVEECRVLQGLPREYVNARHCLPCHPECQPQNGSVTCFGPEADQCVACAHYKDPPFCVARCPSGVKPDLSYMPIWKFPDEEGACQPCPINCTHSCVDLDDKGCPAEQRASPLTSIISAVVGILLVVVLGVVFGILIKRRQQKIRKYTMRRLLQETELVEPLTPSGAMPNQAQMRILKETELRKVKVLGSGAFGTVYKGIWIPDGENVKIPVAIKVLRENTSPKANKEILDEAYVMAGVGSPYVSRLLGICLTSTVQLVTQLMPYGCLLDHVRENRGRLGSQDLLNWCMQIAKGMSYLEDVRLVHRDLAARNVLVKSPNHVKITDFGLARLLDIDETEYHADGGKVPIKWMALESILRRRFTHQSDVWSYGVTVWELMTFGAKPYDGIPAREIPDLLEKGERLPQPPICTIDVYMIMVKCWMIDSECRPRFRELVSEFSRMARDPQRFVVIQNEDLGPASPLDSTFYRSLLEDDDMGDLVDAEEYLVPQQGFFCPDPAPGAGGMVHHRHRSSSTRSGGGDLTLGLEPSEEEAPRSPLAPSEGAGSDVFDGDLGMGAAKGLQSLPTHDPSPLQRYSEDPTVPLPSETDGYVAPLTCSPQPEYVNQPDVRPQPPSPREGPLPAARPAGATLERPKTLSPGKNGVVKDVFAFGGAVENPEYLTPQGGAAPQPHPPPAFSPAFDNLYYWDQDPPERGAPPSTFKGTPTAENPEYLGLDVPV
Assay [3] is described as follows: SK-BR-3 cell growth inhibitors, pilot screen, 24 h, human (AID 572;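 active means viability at or below 10% of carrier control in both of two separate runs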;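 further: compound exposure lasted between 18 and 24 h rather than exactly 24 h; 100% = carrier-treated control wells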). Conditions: SK-BR-3 viability, CellTiter-Glo luminescence, at 10 µM, stronger effect = lower value.
Assay [4] can be described thus: HUVEC growth inhibition – cell-based, human, primary screen (AID 575;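 active means viability at or below 30% in both replicate assays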;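 further: 100% = median of untreated cell wells with 0.1% DMSO on each plate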). As to conditions: HUVEC proliferation, CellTiter-Glo luminescence, 72 h; at 10 µM; stronger effect = lower value. An outline of the steps:
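System – primary HUVEC, no more than 12 passages · Medium – Low-serum (2% FBS) EBM, supplemented · Times – 72 h exposure, 37 °C, 5% CO2, 30 min RT equilibration · Measured by – luminescent ATP assay · Read-out – % viability relative to median vehicle-well signal on each plate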
On the technique in general: Cellular ATP, detected with luciferase, serves as a proxy for viable cell number.

Assay [5] in a line: growth inhibitors of H69AR lung tumor, primary screen, human, duplicate replicates (AID 580;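 active means viability at or under a set limit in both replicates, limit being median viability minus 3 SD, cut at about 48% in these data, passing the limit was not always enough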;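 further: 100% = mean luminescence of untreated wells and 0% = no signal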). As to conditions: H69AR lung tumor cells viability, ATP luminescence, 72 h; at 10 µM; stronger effect = lower value.
The nature of assay [6]: reversal of MRP1-mediated doxorubicin resistance, pilot screen, H69AR cells, doxorubicin co-treatment (AID 601;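 active means viability loss from added drug above about 55%, and viability with drug at most 40%, in both replicates, limit read from the data, passing the limit was not always enough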). Conditions: CellTiter-Glo, 72 h, at 10 µM; for differential viability (reversal): stronger effect = higher value.
The nature of assay [7]: 384-well plate pilot, post-Golgi transport modulator project, inhibition of yeast transport mutant growth (AID 636; in the data active means inhibition above about 31%). As to conditions: absorbance 615 nm, about 18 h, stronger effect = higher value.
Assay [8] in a line: growth suppression of yeast trafficking mutant, preliminary HTS, modulators of trafficking downstream of Golgi apparatus project, 1536-format plate, OD 615 nm (AID 637; in the data active means inhibition above about 30%). Conditions: yeast transport mutant growth, absorbance 615 nm, 18 h; stronger effect = higher value.
The mark [9] stands for this setting: H69AR cells + 2 uM doxorubicin, measured here: viability with 2 uM doxorubicin, stronger effect = lower value.
The mark [10] stands for this setting: H69AR cells, compound alone cytotoxicity.

Calls of active or inactive are those of the source.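 How the source made its calls, unless noted: active means Her2 level under about 52% in both replicate screens, with viability over 70% of control (limit read from the data); inconclusive means Her2 under the limit in one screen only, or viability under 70%; inactive means Her2 level above the set limit.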

As to `O=C1CCCC2=C1C(c1ccc(Br)cc1)c1c([nH]c(=S)[nH]c1=O)N2` (stereo not given), the viability in assay [1] was 84%; in assay [3], 84% (inactive); in assay [4], 99.3% (inactive); in assay [5], 91.7% (inactive); in assay [6] (setting [9]), 85.1%; in assay [6] (setting [10]), 91.7%. Further, the Her2 level in assay [2] was 112% (inactive). The differential viability (reversal) in assay [6] (H69AR cells + 2 uM doxorubicin) is 6.69% (inactive). The inhibition is -4.47% (inactive) in assay [7] and 8.67% (inactive) in assay [8].

On to `O=C(OCc1ccc2c(c1)OCO2)c1ccc(S(=O)(=O)N2CCCCC2)cc1`, for which the viability in assay [1] was 75.5%; in assay [3], 75.5% (inactive); in assay [4] it was 57.9% (inactive); in assay [5], 81.9% (inactive); in assay [6] (setting [9]), 81.3%; in assay [6] (setting [10]) it was 81.9%. Also, the Her2 level in assay [2] is 84% (inactive). For the same compound, the differential viability (reversal) in assay [6] (H69AR cells + 2 uM doxorubicin) was 0.615% (inactive). For the same compound, the inhibition in assay [7] was -0.77% (inactive); in assay [8], -2.5% (inactive).

Turning to `CCN1CCN(S(=O)(=O)c2ccc(S(=O)(=O)N(CC)Cc3ccccc3)cc2)CC1`, the viability was 98% in assay [1]; 98% (inactive) in assay [3]; 82.1% (inactive) in assay [4]; 91.9% (inactive) in assay [5]; 99% in assay [6] (setting [9]); 91.9% in assay [6] (setting [10]). The Her2 level in assay [2] is 94% (inactive). In assay [6] (H69AR cells + 2 uM doxorubicin), the differential viability (reversal) is -7.05% (inactive). Moreover, the figures for the inhibition in assay [7] and in assay [8] were -4.27% (inactive) and -1.13% (inactive), respectively.

As for `CCOC(=O)C1CCN(C(=O)CSc2cc(=O)n(CC)c3ccccc23)CC1`, the viability is 85% in assay [1]; 85% (inactive) in assay [3]; 84% (inactive) in assay [4]; 92.4% (inactive) in assay [5]; 82% in assay [6] (setting [9]); 92.4% in assay [6] (setting [10]). For the same compound, in assay [2], the Her2 level was 99.5% (inactive). For the same compound, in assay [6] (H69AR cells + 2 uM doxorubicin), the differential viability (reversal) is 10.4% (inactive). In addition, the results for the inhibition in assay [7] and in assay [8] were -0.39% (inactive) and -5.09% (inactive), respectively.

Turning to `C1CCC2=NCCCN2CC1`, the viability in assay [1] was 122%; in assay [3] it was 122% (inactive); in assay [4], 100% (inactive); in assay [5], 107% (inactive); in assay [6] (setting [9]) it was 98.4%; in assay [6] (setting [10]) it was 107%. Further, the Her2 level in assay [2] is 87.5% (inactive). The differential viability (reversal) in assay [6] (H69AR cells + 2 uM doxorubicin) was 8.22% (inactive). In addition, the values for the inhibition in assay [7] and in assay [8] were -7.33% (inactive) and -1.9% (inactive), respectively.

Regarding `O=C(NCC(=O)N(c1cnc2ccccc2c1)C(C(=O)NC1CCCC1)c1ccncc1)c1ccco1` (stereo not given), the viability in assay [1] is 86%; in assay [3], 86% (inactive); in assay [4], 94.5% (inactive); in assay [5] it was 90.1% (inactive); in assay [6] (setting [9]), 93.7%; in assay [6] (setting [10]) it was 90.1%. In addition, in assay [2], the Her2 level was 94% (inactive). The differential viability (reversal) in assay [6] (H69AR cells + 2 uM doxorubicin) is -3.65% (inactive). For the same compound, the inhibition was 3.64% (inactive) in assay [7] and 13.4% (inactive) in assay [8].

In the case of `CC1CN=C(N(C(=O)Nc2ccccc2)c2ccc(S(=O)(=O)N3CCOCC3)cc2)S1` (stereo not given), the viability was 95.5% in assay [1]; 95.5% (inactive) in assay [3]; 91.5% (inactive) in assay [4]; 95.3% (inactive) in assay [5]; 78.5% in assay [6] (setting [9]); 95.3% in assay [6] (setting [10]). The Her2 level in assay [2] was 108% (inactive). For the same compound, in assay [6] (H69AR cells + 2 uM doxorubicin), the differential viability (reversal) was 16.8% (inactive). Also, the inhibition in assay [7] was -0.51% (inactive); in assay [8], -8.67% (inactive).

For the compound `O=C(O)C1CC(=O)N(Cc2ccccc2)C1` (stereo not given), the viability in assay [1] was 109%; in assay [3] it was 109% (inactive); in assay [4], 91.2% (inactive); in assay [5], 90.2% (inactive); in assay [6] (setting [9]) it was 89.8%; in assay [6] (setting [10]), 90.2%. In addition, the Her2 level in assay [2] is 96.5% (inactive). The differential viability (reversal) in assay [6] (H69AR cells + 2 uM doxorubicin) is 0.445% (inactive). The results for the inhibition in assay [7] and in assay [8] were -5.39% (inactive) and 6.23% (inactive), respectively.

On to `CCC(=O)N1CCNC(=O)C1CC(=O)Nc1ccc(C)c(Cl)c1` (stereo not given), for which the viability in assay [1] is 97%; in assay [3], 97% (inactive); in assay [4], 94.2% (inactive); in assay [5] it was 95.8% (inactive); in assay [6] (setting [9]) it was 90.8%; in assay [6] (setting [10]), 95.8%. In addition, the Her2 level in assay [2] is 122% (inactive). Also, in assay [6] (H69AR cells + 2 uM doxorubicin), the differential viability (reversal) was 4.98% (inactive). Moreover, the inhibition is -2.8% (inactive) in assay [7] and -0.48% (inactive) in assay [8].

For `Cc1nc2ccc(NC(=O)N3CCC(c4ccccc4)C3)cc2nc1C` (stereo not given), the viability in assay [1] was 101%; in assay [3], 101% (inactive); in assay [4], 57.7% (inactive); in assay [5], 74.8% (inactive); in assay [6] (setting [9]) it was 65.4%; in assay [6] (setting [10]), 74.8%. Besides, the Her2 level in assay [2] was 93.5% (inactive). Besides, the differential viability (reversal) in assay [6] (H69AR cells + 2 uM doxorubicin) is 9.41% (inactive). The inhibition in assay [7] is -4.21% (inactive); in assay [8] it was -1.43% (inactive).

`CCOC(=O)C1=C(C)N=C2SCCC(=O)N2C1c1cc(Br)ccc1OC` (stereo not given): the viability in assay [1] is 94.5%; in assay [3], 94.5% (inactive); in assay [4] it was 107% (inactive); in assay [5], 92% (inactive); in assay [6] (setting [9]), 90.3%; in assay [6] (setting [10]), 92%. For the same compound, in assay [2], the Her2 level is 91% (inactive). In addition, the differential viability (reversal) in assay [6] (H69AR cells + 2 uM doxorubicin) was 1.69% (inactive). In addition, the inhibition is -7.67% (inactive) in assay [7] and 0% (inactive) in assay [8].

For the compound `COc1cc(OC)c(NC(=O)c2ccco2)cc1Cl`, the viability in assay [1] is 121%; in assay [3] it was 121% (inactive); in assay [4] it was 92.1% (inactive); in assay [5], 84.7% (inactive); in assay [6] (setting [9]), 96.9%; in assay [6] (setting [10]) it was 84.7%. In assay [2], the Her2 level is 81.5% (inactive). Further, the differential viability (reversal) in assay [6] (H69AR cells + 2 uM doxorubicin) was -12.1% (inactive). The inhibition was -3.95% (inactive) in assay [7] and 0% (inactive) in assay [8].

As to `O=C(CSc1nc2ccccc2c(=O)n1CCC(=O)N1CCCCC1)NCc1ccccc1`, the viability is 102% in assay [1]; 102% (inactive) in assay [3]; 99.5% (inactive) in assay [4]; 81.8% (inactive) in assay [5]; 95.1% in assay [6] (setting [9]); 81.8% in assay [6] (setting [10]). Further, the Her2 level in assay [2] is 80% (inactive). Moreover, in assay [6] (H69AR cells + 2 uM doxorubicin), the differential viability (reversal) was -13.3% (inactive). The figures for the inhibition in assay [7] and in assay [8] were -1.84% (inactive) and -2.86% (inactive), respectively.

For `Cc1nc2c3cnn(-c4ccccc4)c3ncn2n1`, the viability in assay [1] is 104%; in assay [3], 104% (inactive); in assay [4], 79.6% (inactive); in assay [5], 96.7% (inactive); in assay [6] (setting [9]) it was 82.5%; in assay [6] (setting [10]), 96.7%. Besides, the Her2 level in assay [2] is 86% (inactive). For the same compound, the differential viability (reversal) in assay [6] (H69AR cells + 2 uM doxorubicin) was 14.2% (inactive). The inhibition was -3.87% (inactive) in assay [7] and 1.64% (inactive) in assay [8].
